Source: ChEMBL document CHEMBL1134796, “Indenopyrazoles as novel cyclin dependent kinase (CDK) inhibitors” (J Med Chem, 2001)

Experiments:
AG1523 = assay: Cytotoxic effect on human AG1523 fibroblast cells; format: functional, cell-based
HCT-116 = assay: Inhibition of HCT116 cell proliferation; format: functional, cell-based; conditions: Homo sapiens
How it was run: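 HCT116 cells cultured with compound at increasing concentrations. At selected time points, cells fixed with trichloroacetic acid and stained with sulforhodamine B. Unbound dye washed off, and bound dye extracted for optical density reading.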

[1] = target: Cyclin-dependent kinase 4/cyclin D1 (Homo sapiens, UniProt P11802); assay: Inhibition of Cyclin Dependent Kinase 4 cyclin D1; format: protein-complex assay
How it was run: (§1)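 Lysates of insect cells expressing the cdk and its cyclin partner, run in kinase buffer with ³²P-ATP, GST-Rb fusion substrate and the compound at varying concentrations. Reaction stopped with excess EDTA. GST-Rb captured on GSH-Sepharose beads, washed, and counted by scintillation. IC50 is the concentration giving 50% inhibition of kinase activity.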

[2] = target: Cyclin-dependent kinase 2/cyclin E (Homo sapiens, UniProt P24941); assay: Inhibition of Cyclin-dependent kinase 2-cyclin E; format: protein-complex assay; how it was run: as §1
[3] = target: Tyrosine-protein kinase ABL1 (Homo sapiens, UniProt P00519); assay: Inhibition of c-Abl kinase
[4] = Inhibition of protein kinase A (PKA)
Protein kinase C (PKC) = assay: Inhibition of protein kinase C (PKC); format: protein assay
Mus musculus [5] = assay: In vivo antitumor activity in mice at 30 mg/kg/day (dosing schedule Q1DX14); 8/8; format: functional
How it was run: (§2)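 Female nude mice bearing HCT116 human colon carcinoma xenografts (1 × 10⁷ cells/animal, injected s.c. into the inguinal region). Drug was given ip once daily for 14 days, starting 7 days after cell injection. On day 15 after dosing, tumors were excised and weighed. Tumor growth inhibition index (%) = (1 − mean net tumor weight treated/control) × 100. Survivors reflect acute drug toxicity.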

Mus musculus [6] = assay: In vivo antitumor activity in mice at 10 mg/kg/day (dosing schedule Q1DX14); format: functional
How it was run: (§3)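 Female nude mice carrying HCT116 human colon carcinoma xenografts, 1 × 10⁷ cells injected subcutaneously into the inguinal region. Drug given intraperitoneally once daily for 14 days, starting 7 days after cell injection. Tumors excised and weighed on day 15 post-dosing. Growth inhibition index (%) = (1 − mean net tumor weight treated/mean net tumor weight control) × 100.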

Mus musculus [7] = assay: In vivo antitumor activity in mice at 3 mg/kg/day (dosing schedule Q1DX14); format: functional; how it was run: as §3
Mus musculus [8] = assay: In vivo antitumor activity in mice at 30 mg/kg/day (dosing schedule Q1DX14); format: functional; how it was run: as §3
Mus musculus [9] = assay: In vivo antitumor activity in mice at 3 mg/kg/day (dosing schedule Q1DX14); 8/8; format: functional; how it was run: as §2
Mus musculus [10] = assay: In vivo antitumor activity in mice at 10 mg/kg/day (dosing schedule Q1DX14); 8/8; format: functional; how it was run: as §2
Mus musculus [11] = assay: In vivo antitumor activity in mice at 7.5 mg/kg/day (dosing schedule Q1DX14); 5/8; format: functional; how it was run: as §2
Mus musculus [12] = assay: In vivo antitumor activity in mice at 7.5 mg/kg/day (dosing schedule Q1DX14); format: functional; how it was run: as §3
Mus musculus [13] = assay: In vivo antitumor activity in mice at 1 mg/kg/day (dosing schedule Q1DX14); 8/8; format: functional; how it was run: as §2
Mus musculus [14] = assay: In vivo antitumor activity in mice at 1 mg/kg/day (dosing schedule Q1DX14); format: functional; how it was run: as §3

Chain of Cyclin-dependent kinase 4/cyclin D1 (P11802 whole entry, the tested form may be a part): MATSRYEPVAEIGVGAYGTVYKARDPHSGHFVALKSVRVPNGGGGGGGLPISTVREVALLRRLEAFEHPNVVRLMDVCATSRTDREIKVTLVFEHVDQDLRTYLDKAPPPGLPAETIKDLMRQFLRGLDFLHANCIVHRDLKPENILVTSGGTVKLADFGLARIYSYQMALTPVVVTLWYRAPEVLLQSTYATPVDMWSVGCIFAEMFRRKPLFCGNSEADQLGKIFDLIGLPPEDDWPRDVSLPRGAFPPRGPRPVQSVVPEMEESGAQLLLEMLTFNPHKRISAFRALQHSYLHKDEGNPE
Chain of Cyclin-dependent kinase 4/cyclin D1 (P24385 whole entry, further chain, the tested form may be a part): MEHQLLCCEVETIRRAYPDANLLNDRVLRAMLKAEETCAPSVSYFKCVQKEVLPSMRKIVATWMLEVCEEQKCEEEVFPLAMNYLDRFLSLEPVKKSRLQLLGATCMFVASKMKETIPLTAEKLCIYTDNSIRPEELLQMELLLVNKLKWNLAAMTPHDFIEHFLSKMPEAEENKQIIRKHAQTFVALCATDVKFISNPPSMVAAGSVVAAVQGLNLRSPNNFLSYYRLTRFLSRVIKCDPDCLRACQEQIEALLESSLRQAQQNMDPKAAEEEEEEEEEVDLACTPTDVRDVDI
Chain of Tyrosine-protein kinase ABL1 (P00519 whole entry): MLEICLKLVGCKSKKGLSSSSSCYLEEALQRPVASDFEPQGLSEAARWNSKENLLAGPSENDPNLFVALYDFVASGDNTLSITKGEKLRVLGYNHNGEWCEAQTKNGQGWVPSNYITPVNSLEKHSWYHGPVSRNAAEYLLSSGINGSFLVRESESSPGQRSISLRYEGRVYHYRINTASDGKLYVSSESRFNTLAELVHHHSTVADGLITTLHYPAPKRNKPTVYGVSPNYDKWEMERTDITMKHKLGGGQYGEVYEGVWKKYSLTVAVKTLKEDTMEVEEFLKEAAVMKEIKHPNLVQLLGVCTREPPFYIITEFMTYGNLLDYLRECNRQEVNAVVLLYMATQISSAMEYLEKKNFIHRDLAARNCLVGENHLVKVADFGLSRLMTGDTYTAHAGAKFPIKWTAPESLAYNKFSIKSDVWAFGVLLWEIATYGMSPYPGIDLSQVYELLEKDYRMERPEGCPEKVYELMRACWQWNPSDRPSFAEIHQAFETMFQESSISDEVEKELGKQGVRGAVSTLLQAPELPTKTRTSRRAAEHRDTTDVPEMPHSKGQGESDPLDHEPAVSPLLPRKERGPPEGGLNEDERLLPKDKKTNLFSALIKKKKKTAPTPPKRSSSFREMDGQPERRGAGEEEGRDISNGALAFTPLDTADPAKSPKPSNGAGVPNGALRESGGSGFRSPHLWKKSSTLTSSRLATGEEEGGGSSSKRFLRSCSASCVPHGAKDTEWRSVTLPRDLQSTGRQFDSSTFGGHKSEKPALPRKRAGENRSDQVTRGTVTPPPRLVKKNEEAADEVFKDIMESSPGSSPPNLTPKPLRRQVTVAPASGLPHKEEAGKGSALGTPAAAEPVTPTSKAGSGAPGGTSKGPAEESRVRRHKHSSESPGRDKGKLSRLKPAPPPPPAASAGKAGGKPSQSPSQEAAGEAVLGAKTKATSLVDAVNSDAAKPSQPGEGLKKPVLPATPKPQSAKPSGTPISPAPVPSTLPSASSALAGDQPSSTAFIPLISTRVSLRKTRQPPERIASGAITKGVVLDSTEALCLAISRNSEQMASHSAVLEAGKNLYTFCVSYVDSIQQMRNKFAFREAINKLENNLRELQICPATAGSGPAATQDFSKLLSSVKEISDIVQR

| SMILES | IC50 (HCT-116) [µM] | IC50 [1] [µM] | IC50 [2] [µM] | IC50 (AG1523) [µM] | also measured |
| --- | --- | --- | --- | --- | --- |
| COc1ccc(-c2[nH]nc3c2C(=O)c2ccccc2-3)cc1 |  | 45 | 26 |  | IC50 [3]: > 725 µM; IC50 [4]: 239 µM; IC50 (Protein kinase C (PKC)): > 725 µM |
| COc1ccc(-c2[nH]nc3c2C(=O)c2c(NC=O)cccc2-3)cc1 | 0.69 | 0.2 | 0.08 | > 63 | No. survived (Mus musculus [5]): 8; Tumor weight (Mus musculus [6]): 871 mg; inhibition in vivo at 10 mg/kg/day (Mus musculus [6]): 19%; Tumor weight (Mus musculus [7]): 1171 mg; inhibition in vivo at 3 mg/kg/day (Mus musculus [7]): 0%; Tumor weight (Mus musculus [8]): 608 mg; inhibition in vivo at 30 mg/kg/day (Mus musculus [8]): 43%; No. survived (Mus musculus [9]): 8; No. survived (Mus musculus [10]): 8 |
| CN1CCC(c2c(O)cc(O)c3c(=O)cc(-c4ccccc4Cl)oc23)[C@@H](O)C1 (mixture of isomers) |  |  |  |  | No. survived (Mus musculus [11]): 5; Tumor weight (Mus musculus [12]): 538 mg; inhibition in vivo at 7.5 mg/kg/day (Mus musculus [12]): 50% |
| CO[C@@]12[C@H](COC(N)=O)C3=C(C(=O)C(C)=C(N)C3=O)N1C[C@@H]1N[C@@H]12 [MITOMYCIN] |  |  |  |  | No. survived (Mus musculus [13]): 8; Tumor weight (Mus musculus [14]): 455 mg; inhibition in vivo at 1 mg/kg/day (Mus musculus [14]): 58% |

Further lines, with some results ahead:

| IC50 (HCT-116) [µM] | IC50 [1] [µM] | IC50 [2] [µM] | SMILES | IC50 (AG1523) [µM] | also measured |
| --- | --- | --- | --- | --- | --- |
| 0.4 | 0.48 | 0.038 | COc1ccc(-c2[nH]nc3c2C(=O)c2c(NC(=O)Cc4ccc(N)cc4)cccc2-3)cc1 | > 24 |  |
|  | > 250 | 41 | COc1ccc(-c2[nH]nc3c2C(=O)c2c(NC(=O)c4ccccc4)cccc2-3)cc1 |  |  |
| 7.5 | 45 | 2.1 | COc1ccc(-c2[nH]nc3c2C(=O)c2c(NC(=O)C(C)(C)C)cccc2-3)cc1 |  |  |
| 2.9 | 35 | 1.4 | COc1ccc(-c2[nH]nc3c2C(=O)c2c(NC(=O)C(C)C)cccc2-3)cc1 | > 28 |  |
| 2.7 | 0.45 | 0.27 | COc1ccc(-c2[nH]nc3c2C(=O)c2c(NC(C)=O)cccc2-3)cc1 |  |  |
